The nature of data set [1]: Cytotoxicity against rat PC12 cells assessed as reduction in cell viability at 20 uM to 100 uM incubated for 24 hrs by MTT assay. Format: cell-based. The following applies: pc-12, 24 h. (In general: Tetrazolium dyes change colour on reduction, which living cells bring about.)
Data set [2] can be described thus: Cytotoxicity against rat PC12 cells assessed as reduction in cell viability at 20 uM incubated for 24 hrs by MTT assay. Format: cell-based. To be noted: pc-12, 24 h.
The subject of data set [3] is PC-12. Put plainly: Cytoprotection activity against H2O2-induced apoptosis in rat PC12 cells assessed as reduction in caspase-3 activation at 10 and 20 uM pre-incubated for 24 hrs before H2O2 exposure for 24 hrs by colorimetric assay. It is filed as functional, cell-based. Summed up: (§1)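 Lysed in RIPA buffer (pH 7.5), protein by Bradford; caspase-3 measured colorimetrically with Ac-DEVD-pNA substrate, expressed as % of control; mean ± SD, three independent experiments.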

Data set [4] relates to PC-12. Put plainly: Cytoprotection activity against 6-OHDA-induced apoptosis in rat PC12 cells assessed as reduction in caspase-3 activation at 10 and 20 uM pre-incubated for 24 hrs before 6-OHDA exposure for 24 hrs by colorimetric assay. Format: functional, cell-based. Summed up:
as §1

Data set [5] has as its system PC-12. Put plainly: Cytoprotection activity against 6-OHDA-induced oxidative stress in rat PC12 cells assessed as reduction in ROS generation at 10 and 20 uM pre-incubated for 24 hrs before 6-OHDA exposure for 5 hrs by DCFH-DA dye based fluorescent microscopy. It is filed as functional, cell-based.
In data set [6] the test system is PC-12. Put plainly: Induction of antioxidant genes expression in rat PC12 cells assessed as increase in Trx1 mRNA level at 20 uM incubated for 6 hrs by qRT-PCR method. Format: functional, cell-based. Summed up: (§2)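 PC12 cells, 1×10^6 per 60-mm dish, 1 day, then 20 μM compound for 0, 3, 6 and 12 h; total RNA isolated, quantified by 260/280 absorbance; mRNA by real-time RT-PCR normalized to GAPDH; mean ± SD of three independent experiments versus 0 h.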
(In qPCR the cycle at which signal appears reflects the starting amount.)

Data set [7] relates to PC-12. The experiment in a line: Induction of antioxidant genes expression in rat PC12 cells assessed as increase in TrxR1 mRNA level at 20 uM incubated for 6 hrs by qRT-PCR method. Format: functional, cell-based. Summed up: (§3)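 PC12 cells (1×10^6 per 60-mm dish) seeded 1 day, then exposed to 20 μM compound for 0, 3, 6 and 12 h. Total RNA isolated and quantified by 260/280 absorbance. Transcripts measured by qRT-PCR, normalized to GAPDH internal control, compared against 0 h control. Means ± SD of three independent experiments.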

The test system of data set [8] is PC-12. Put plainly: Induction of antioxidant genes expression in rat PC12 cells assessed as increase in TrxR1 mRNA level at 20 uM incubated for 3 hrs by qRT-PCR method. It is filed as functional, cell-based. Summed up:
as §3

The subject of data set [9] is PC-12. Put plainly: Induction of antioxidant genes expression in rat PC12 cells assessed as increase in Trx1 mRNA level at 20 uM incubated for 3 hrs by qRT-PCR method. Format: functional, cell-based. Summed up:
as §2

The subject of data set [10] is PC-12. Put plainly: Induction of antioxidant defense system in rat PC12 cells assessed as increase in NQO1 activity level incubated for 24 hrs by DCPIP dye reduction based spectrophotometry. It is filed as functional, cell-based. Summed up:
(§4)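 NQO1: PC12 lysate in RIPA buffer, 5 μg protein into 20 mM Tris-HCl pH 7.4, 200 μM NADH, 40 μM DCPIP; A600 decrease read every 8 s for 2 min at room temperature ± 20 μM dicoumarol; dicoumarol-inhibitable rate used, expressed as % of DMSO control. Cells pretreated 24 h; stress lines then 500 μM H2O2 or 200 μM 6-OHDA 12 h.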

Data set [11] relates to PC-12. Put plainly: Induction of antioxidant defense system in rat PC12 cells assessed as increase in Trx activity level incubated for 24 hrs by recombinant rat TrxR1 based assay. It is filed as functional, cell-based. Summed up:
(§5)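 Cellular Trx activity: extract with 20 μg protein incubated 30 min at 37 °C in 100 mM Tris-HCl pH 7.4 with 0.3 mM insulin, 660 μM NADPH, 3 mM EDTA, 60 nM recombinant rat TrxR1; stopped with 1 mM DTNB in 6 M guanidine-HCl pH 8.0; A412 minus TrxR-free blank; % of DMSO control.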

Data set [12] has as its system PC-12. The experiment in a line: Cytoprotection activity against H2O2-induced oxidative stress in rat PC12 cells assessed as NQO1 activity at pre-incubated for 24 hrs before H2O2 exposure for 12 hrs by DCPIP dye reduction based spectrophotometry. It is filed as functional, cell-based. Summed up: as §4
Data set [13] has as its system PC-12. The experiment in a line: Cytoprotection activity against H2O2-induced oxidative stress in rat PC12 cells assessed as Trx activity at pre-incubated for 24 hrs before H2O2 exposure for 12 hrs by recombinant rat TrxR1 based assay. Format: functional, cell-based. Summed up: as §5
For data set [14], the system named is PC-12. The experiment in a line: Cytoprotection activity against 6-OHDA-induced oxidative stress in rat PC12 cells assessed as GSH level at pre-incubated for 24 hrs before 6-OHDA exposure for 12 hrs. It is filed as functional, cell-based. Summed up:
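Total glutathione: cells extracted in KPE buffer (0.1% Triton X-100, 0.6% sulfosalicylic acid, 5 mM EDTA, 0.1 M PBS pH 7.5), sonicated on ice, centrifuged 3000 g 4 min at 4 °C; supernatant assayed enzymatically. PC12 cells 1×10^6 in 60-mm dishes, compound 24 h; stress lines add 500 μM H2O2 or 200 μM 6-OHDA 12 h.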

Data set [15] concerns PC-12. The experiment in a line: Cytoprotection activity against 6-OHDA-induced oxidative stress in rat PC12 cells assessed as NQO1 activity at pre-incubated for 24 hrs before 6-OHDA exposure for 12 hrs by DCPIP dye reduction based spectrophotometry. Format: functional, cell-based. Summed up: as §4
Data set [16] concerns PC-12. The experiment in a line: Cytoprotection activity against 6-OHDA-induced oxidative stress in rat PC12 cells assessed as Trx activity at pre-incubated for 24 hrs before 6-OHDA exposure for 12 hrs by recombinant rat TrxR1 based assay. Format: functional, cell-based. Summed up: as §5
For data set [17], the system named is PC-12. Put plainly: Cytoprotection activity against 6-OHDA-induced oxidative stress in rat PC12 cells assessed as TrxR1 activity at pre-incubated for 24 hrs before 6-OHDA exposure for 12 hrs by Escherichia coli Trx based assay. Format: functional, cell-based. Summed up:
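Cellular TrxR activity: extract with 20 μg protein incubated 30 min at 37 °C in 100 mM Tris-HCl pH 7.4 containing 0.3 mM insulin, 660 μM NADPH, 3 mM EDTA, 4 μM E. coli Trx; stopped with 1 mM DTNB in 6 M guanidine-HCl pH 8.0; A412 minus Trx-free blank; % of DMSO control.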

Data set [18] deals with PC-12. Put plainly: Induction of total Nrf2 protein expression in rat PC12 cells at 20 uM incubated for 2 to 8 hrs by Western blotting method. It is filed as functional, cell-based. Summed up: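 Seeded at 1×10^6 cells per 60-mm dish for 24 h, PC12 cells were treated with 20 μM compound for 0, 2, 4 and 8 h. Whole-cell, cytosolic and nuclear protein extracts were then prepared and Nrf2 probed by Western blot.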

Active and inactive are the calls of the source. No cut-off for these calls is given here.

As for `COc1ccc(/C=C/C(=O)N2CCCC2=O)cc1`, the Activity result in [1] is “Non-toxic”; in data set [2], “Non-toxic”; in the data set on PC-12 [3], “Dose-dependent effect”; in the data set with PC-12 [4], “Dose-dependent effect”; in the data set with PC-12 [5] it was “Dose-dependent effect”. In addition, the result with PC-12 [6], with PC-12 [7], in the data set with PC-12 [8], in the data set with PC-12 [9], in the data set on PC-12 [10] and in the data set with PC-12 [11] was Active. The outcome in the data set with PC-12 [12], with PC-12 [13], in the data set with PC-12 [14], in the data set on PC-12 [15], with PC-12 [16] and in the data set on PC-12 [17] was Active. Further, in the data set on PC-12 [18], the result was Active.

Regarding `COc1cc(/C=C/C(=O)N2CCCCC2=O)cc(OC)c1OC`, the Activity entry was “Non-toxic” in [1]; “Non-toxic” in data set [2]; “Dose-dependent effect” with PC-12 [3]; “Dose-dependent effect” in the data set on PC-12 [4]; “Dose-dependent effect” in the data set on PC-12 [5]. Moreover, the result with PC-12 [6], with PC-12 [7], in the data set with PC-12 [8], in the data set on PC-12 [9], with PC-12 [10] and in the data set on PC-12 [11] was Active. The outcome in the data set with PC-12 [12], with PC-12 [13], with PC-12 [14], with PC-12 [15], in the data set with PC-12 [16] and in the data set on PC-12 [17] was Active. Moreover, in the data set on PC-12 [18], the result was Active.
